Test results reported in ChEMBL document CHEMBL1124837, “5-Hydroxytryptamine (5-HT3) receptor antagonists. 1. Indazole and indolizine-3-carboxylic acid derivatives” (J Med Chem, 1990).

What follows are molecules tested against Serotonin 3 (5-HT3) receptor (Rattus norvegicus) (UniProt P35563+Q9JJ16) (assay: Inhibition of 5-HT evoked reflex bradycardia in rat.).
Format: functional, organism-based
How it was run: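 Anesthetized rats (260–290 g; urethane 1.25 g/kg ip) with blood pressure and heart rate recorded. A submaximal 5-HT dose (6 μg/kg iv) was given repeatedly and heart-rate changes were quantified. Test agents were given iv before 5-HT. ID50 is the dose cutting the 5-HT-evoked response to 50% of control.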

| Compound | ID50 |
| --- | --- |
| Cc1cc(C(=O)NC2CC3CCC(C2)N3C)n2ccccc12 (stereo not drawn) | 1.6 µg/kg |
| CN1C2CCC1CC(OC(=O)c1[nH]nc3ccccc13)C2 (stereo not drawn) | 5.3 µg/kg |
| CCc1nc(C(=O)NC2CC3CCCC(C2)N3C)c2ccccn12 (stereo not drawn) | 0.5 µg/kg |
| CN1C2CCC1CC(NC(=O)c1n[nH]c3ccccc13)C2 (stereo not drawn) | 1.2 µg/kg |
| CCc1nc(C(=O)NC2CC3CCC(C2)N3C)c2ccccn12 (stereo not drawn) | 1 µg/kg |
| CCc1cc(C(=O)NC2CC3CCC(C2)N3C)n2ccccc12 (stereo not drawn) | 1 µg/kg |
| CN1C2CCC1CC(OC(=O)c1nn(C)c3ccccc13)C2 (stereo not drawn) | 1.4 µg/kg |
| CN1C2CCC1CC(NC(=O)c1ccc3ccccn13)C2 (stereo not drawn) | > 10 µg/kg |

Now from value to molecule:

| ID50 | Compound |
| --- | --- |
| 12.4 µg/kg | CN1C2CCCC1CC(NC(=O)c1[nH]nc3ccc(Cl)cc13)C2 (stereo not drawn) |
| 3.6 µg/kg | Cc1nccn1CC1CCc2c(c3ccccc3n2C)C1=O (stereo not drawn) |
| 1.4 µg/kg | CN1[C@@H]2CC[C@H]1C[C@@H](OC(=O)c1c[nH]c3ccccc13)C2 |
| > 100 µg/kg | CN1C2CCCC1CC(NC(=O)c1c3ccccc3nn1C)C2 (stereo not drawn) |
| 1.1 µg/kg | CN1C2CCCC1CC(NC(=O)c1[nH]nc3ccccc13)C2 (stereo not drawn) |
| 6.8 µg/kg | CN1C2CCCC1CC(NC(=O)c1cn(C)c3ccccc13)C2 (stereo not drawn) |
| 2 µg/kg | CN1C2CCCC1CC(NC(=O)c1nn(C)c3ccccc13)C2 (stereo not drawn) |
| 1 µg/kg | CN1C2CCCC1CC(NC(=O)c1[nH]nc3ccc(F)cc13)C2 (stereo not drawn) |
| 4.7 µg/kg | CN1C2CCC1CC(NC(=O)c1cc(-c3ccccc3)c3ccccn13)C2 (stereo not drawn) |
| 0.6 µg/kg | CCn1nc(C(=O)NC2CC3CCCC(C2)N3C)c2ccccc21 (stereo not drawn) |
